Measurements taken from ChEMBL document CHEMBL2417469, “Synthesis of novel analogs of 2-pyrazoline obtained from [(7-chloroquinolin-4-yl)amino]chalcones and hydrazine as potential antitumor and antimalarial agents” (Eur J Med Chem, 2013).
≈ marks a conversion by molar mass, not a printed value.

Experiments:
Plasmodium falciparum [1] = assay: Antimalarial activity against Plasmodium falciparum NF54 infected in human serum at 20 ug/ml after 48 hrs by fluorometric method; format: functional
Procedure, shortened: (§1)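 Asynchronous P. falciparum NF54 at 1.5–2% parasitemia, 5% hematocrit in RPMI with 10% human serum, exposed 48 h at 37 °C under 90% N2/5% CO2/5% O2 at the stated concentration; parasite DNA stained with ethidium bromide after proteinase K lysis; viability % = (Flu treated − medium)/(Flu untreated − medium) ×100; triplicate.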

[2] = Toxicity in RBC (unknown origin) assessed as hemolysis after 48 hrs at 20 to 80 ug/ml by spectrophotometry; format: cell-based, Erythrocyte; details: red blood cells (RBC); read-out: Activity
Procedure, shortened: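 Red blood cells at 5% hematocrit in RPMI 1640 exposed to 20, 40 and 80 µg/mL for 48 h at 37 °C; free hemoglobin read spectrophotometrically at 542 nm.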

Plasmodium falciparum [3] = assay: Antimalarial activity against Plasmodium falciparum NF54 infected in human serum after 48 hrs by fluorometric method; format: functional, organism-based
Procedure, shortened: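 Asynchronous P. falciparum NF54 cultures at 1.5–2% parasitemia, 5% hematocrit in RPMI with 10% human serum; equal volumes of parasite suspension and compound dilutions (from 100 µg/mL stock) incubated 48 h, 37 °C, 90% N2/5% CO2/5% O2. DNA extracted with proteinase K lysis, stained with ethidium bromide; fluorescence-based viability vs compound-free control. IC50 by Probit; triplicate.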

Plasmodium falciparum [4] = assay: Antimalarial activity against Plasmodium falciparum NF54 infected in human serum at 22.2 ug/ml after 48 hrs by fluorometric method; format: functional; procedure, shortened: as §1

IC50 (Plasmodium falciparum [3]) | SMILES | inhibition at 20 µg/mL (Plasmodium falciparum [1]) | hemolysis at 48 h [2] | inhibition at 22.2 µg/mL (Plasmodium falciparum [4])
– | Cc1ccc(C2CC(c3cccc(Nc4ccnc5cc(Cl)ccc45)c3)=NN2C=O)cc1 (stereo unspecified) | 0% | – | –
38 µg/mL (≈ 86.2 µM) | CC(=O)N1N=C(c2ccc(Nc3ccnc4cc(Cl)ccc34)cc2)CC1c1ccccc1 (stereo unspecified) | 33% | 2.8% | –
> 100 µg/mL | COc1ccc(C2CC(c3ccc(Nc4ccnc5cc(Cl)ccc45)cc3)=NN2C(C)=O)cc1 (stereo unspecified) | 38.3% | 3.1% | –
– | COc1cc(C2CC(c3ccc(Nc4ccnc5cc(Cl)ccc45)cc3)=NN2C(C)=O)cc(OC)c1OC (stereo unspecified) | 0% | – | –
– | CC(=O)N1N=C(c2ccc(Nc3ccnc4cc(Cl)ccc34)cc2)CC1c1ccc(C)cc1 (stereo unspecified) | 10.6% | – | –
14.1 µg/mL (≈ 27.9 µM) | O=CN1N=C(c2ccc(Nc3ccnc4cc(Cl)ccc34)cc2)CC1c1ccc(Br)cc1 (stereo unspecified) | 50.8% | 3.2% | –
– | O=CN1N=C(c2cccc(Nc3ccnc4cc(Cl)ccc34)c2)CC1c1ccc(Br)cc1 (stereo unspecified) | 12.5% | – | –
– | CC(=O)N1N=C(c2ccc(Nc3ccnc4cc(Cl)ccc34)cc2)CC1c1ccc(Br)cc1 (stereo unspecified) | 6.8% | – | –
– | CCN(CC)CCCC(C)Nc1ccnc2cc(Cl)ccc12 (stereo unspecified) [CHLOROQUINE PHOSPHATE] | – | 17.2% | 68.4%
